In assay [1] the target is MAP kinase-activated protein kinase 2 (Homo sapiens) (UniProt P49137). Description: Inhibition of MAPKAP-K2 (unknown origin) assessed as residual enzyme activity at 10 uM.
Assay [2] addresses Mitogen-activated protein kinase 9 (Homo sapiens) (UniProt P45984). Description: Inhibition of JNK2 (unknown origin) assessed as residual enzyme activity at 10 uM.
Assay [3] addresses T1, Dual specificity tyrosine-phosphorylation-regulated kinase 3 (Homo sapiens) (UniProt O43781).
T1 sequence (whole entry): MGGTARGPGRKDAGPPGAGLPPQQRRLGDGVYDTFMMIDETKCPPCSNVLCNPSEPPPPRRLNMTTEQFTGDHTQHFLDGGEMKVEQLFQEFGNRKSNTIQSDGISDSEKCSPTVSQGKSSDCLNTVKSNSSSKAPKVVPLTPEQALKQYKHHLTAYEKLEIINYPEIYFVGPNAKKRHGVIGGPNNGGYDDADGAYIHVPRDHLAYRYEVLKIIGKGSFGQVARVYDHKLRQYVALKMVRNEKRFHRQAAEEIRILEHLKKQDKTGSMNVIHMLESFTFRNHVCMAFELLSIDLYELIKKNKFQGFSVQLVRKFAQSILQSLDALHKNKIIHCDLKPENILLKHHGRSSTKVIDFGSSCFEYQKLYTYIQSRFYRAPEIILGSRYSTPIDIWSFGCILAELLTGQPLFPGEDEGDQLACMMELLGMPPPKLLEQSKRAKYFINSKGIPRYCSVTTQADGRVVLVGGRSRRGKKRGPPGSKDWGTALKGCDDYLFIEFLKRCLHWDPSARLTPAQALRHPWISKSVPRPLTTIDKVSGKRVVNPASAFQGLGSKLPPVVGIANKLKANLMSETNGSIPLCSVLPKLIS
Description: Inhibition of DYRK3 (unknown origin) assessed as residual enzyme activity at 10 uM.

Assay [4] relates to Trypanosoma brucei brucei. Briefly: Trypanocidal activity against bloodstream stage of Trypanosoma brucei brucei assessed as inhibition of proliferation after 72 hrs. It is filed as functional, organism-based. In outline:
(§1)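 Resazurin viability assay: 2 × 10³ cells/well (MRC5 in MEM + 10% FBS; bloodstream-form T. b. brucei in appropriate medium), compounds 50 μM to 0.5 nM, 37 °C, 5% CO₂ for 69 h, then resazurin 50 μM final for further 4 h; fluorescence read. Concentration giving 50% growth inhibition over 72 h; average of two or more experiments.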

Assay [5] has as its target Dual specificity mitogen-activated protein kinase kinase 1 (Homo sapiens) (UniProt Q02750). Description: Inhibition of MKK1 (unknown origin) assessed as residual enzyme activity at 10 uM.
In assay [6] the target is CDK2/Cyclin A2 (Homo sapiens, UniProt P24941). Briefly: Inhibition of human CDK2/cyclin A using Biotin-C6-PKTPKKAKKL substrate. It is filed as protein-complex assay.
Assay [7] deals with Mitogen-activated protein kinase 1 (Homo sapiens) (UniProt P28482). Description: Inhibition of ERK2 (unknown origin) assessed as residual enzyme activity at 10 uM.
Chain of Mitogen-activated protein kinase 1 (Homo sapiens) (P28482 whole entry): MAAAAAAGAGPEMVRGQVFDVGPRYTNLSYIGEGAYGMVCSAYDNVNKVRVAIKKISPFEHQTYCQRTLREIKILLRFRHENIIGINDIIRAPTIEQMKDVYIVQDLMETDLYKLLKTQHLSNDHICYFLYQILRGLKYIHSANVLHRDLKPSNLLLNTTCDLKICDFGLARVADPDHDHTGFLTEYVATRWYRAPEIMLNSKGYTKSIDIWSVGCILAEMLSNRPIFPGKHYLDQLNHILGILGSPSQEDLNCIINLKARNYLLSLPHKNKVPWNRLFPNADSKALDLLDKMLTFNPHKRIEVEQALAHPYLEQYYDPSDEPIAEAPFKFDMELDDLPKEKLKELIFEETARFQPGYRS
In assay [8] the target is Dual specificity tyrosine-phosphorylation-regulated kinase 1A (Homo sapiens) (UniProt Q13627). Description: Inhibition of DYRK1A (unknown origin) assessed as residual enzyme activity at 10 uM.
Assay [9] has as its target Serine/threonine-protein kinase pim-3 (Homo sapiens) (UniProt Q86V86). Description: Inhibition of PIM3 (unknown origin) assessed as residual enzyme activity at 10 uM.
Assay [10] deals with Maternal embryonic leucine zipper kinase (Homo sapiens) (UniProt Q14680). Description: Inhibition of MELK (unknown origin) assessed as residual enzyme activity at 10 uM.
Chain of Maternal embryonic leucine zipper kinase (Homo sapiens) (Q14680 whole entry, looked up): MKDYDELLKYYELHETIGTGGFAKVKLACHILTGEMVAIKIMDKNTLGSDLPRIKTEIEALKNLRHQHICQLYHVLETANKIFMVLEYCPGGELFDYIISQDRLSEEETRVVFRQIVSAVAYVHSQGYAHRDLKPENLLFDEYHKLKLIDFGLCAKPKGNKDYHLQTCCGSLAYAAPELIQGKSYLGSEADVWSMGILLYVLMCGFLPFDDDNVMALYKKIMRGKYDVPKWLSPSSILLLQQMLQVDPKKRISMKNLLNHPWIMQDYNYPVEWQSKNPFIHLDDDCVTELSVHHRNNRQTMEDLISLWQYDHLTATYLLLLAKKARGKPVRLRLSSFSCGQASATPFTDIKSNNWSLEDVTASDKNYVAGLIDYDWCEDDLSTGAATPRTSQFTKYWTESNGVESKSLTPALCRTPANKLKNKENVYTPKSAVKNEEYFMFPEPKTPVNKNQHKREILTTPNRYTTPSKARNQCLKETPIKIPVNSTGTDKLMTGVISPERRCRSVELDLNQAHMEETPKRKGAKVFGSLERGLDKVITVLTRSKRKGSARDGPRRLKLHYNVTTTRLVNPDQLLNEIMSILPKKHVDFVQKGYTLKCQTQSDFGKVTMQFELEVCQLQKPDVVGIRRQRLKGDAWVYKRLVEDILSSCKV
Assay [11] deals with Serine/threonine-protein kinase pim-1 (Homo sapiens) (UniProt P11309). Briefly: Inhibition of PIM1 (unknown origin) assessed as residual enzyme activity at 10 uM.
Chain of Serine/threonine-protein kinase pim-1 (Homo sapiens) (P11309 whole entry, looked up): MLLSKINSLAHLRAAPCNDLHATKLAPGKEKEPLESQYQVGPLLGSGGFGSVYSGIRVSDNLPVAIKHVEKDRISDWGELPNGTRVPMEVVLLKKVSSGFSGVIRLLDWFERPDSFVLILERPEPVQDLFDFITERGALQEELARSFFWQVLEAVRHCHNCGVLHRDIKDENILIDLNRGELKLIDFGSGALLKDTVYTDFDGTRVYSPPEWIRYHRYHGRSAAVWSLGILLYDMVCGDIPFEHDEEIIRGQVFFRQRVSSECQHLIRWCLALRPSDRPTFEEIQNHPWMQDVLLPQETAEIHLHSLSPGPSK
Assay [12] relates to MRC5. Description: Cytotoxicity against human MRC5 cells assessed as growth inhibition after 72 hrs. It is filed as cell-based. As to conditions: MRC5, 72 h. A digest of the protocol: as §1
Assay [13] concerns the target T2, Dual specificity tyrosine-phosphorylation-regulated kinase 2 (Homo sapiens) (UniProt Q92630).
T2 sequence (whole entry): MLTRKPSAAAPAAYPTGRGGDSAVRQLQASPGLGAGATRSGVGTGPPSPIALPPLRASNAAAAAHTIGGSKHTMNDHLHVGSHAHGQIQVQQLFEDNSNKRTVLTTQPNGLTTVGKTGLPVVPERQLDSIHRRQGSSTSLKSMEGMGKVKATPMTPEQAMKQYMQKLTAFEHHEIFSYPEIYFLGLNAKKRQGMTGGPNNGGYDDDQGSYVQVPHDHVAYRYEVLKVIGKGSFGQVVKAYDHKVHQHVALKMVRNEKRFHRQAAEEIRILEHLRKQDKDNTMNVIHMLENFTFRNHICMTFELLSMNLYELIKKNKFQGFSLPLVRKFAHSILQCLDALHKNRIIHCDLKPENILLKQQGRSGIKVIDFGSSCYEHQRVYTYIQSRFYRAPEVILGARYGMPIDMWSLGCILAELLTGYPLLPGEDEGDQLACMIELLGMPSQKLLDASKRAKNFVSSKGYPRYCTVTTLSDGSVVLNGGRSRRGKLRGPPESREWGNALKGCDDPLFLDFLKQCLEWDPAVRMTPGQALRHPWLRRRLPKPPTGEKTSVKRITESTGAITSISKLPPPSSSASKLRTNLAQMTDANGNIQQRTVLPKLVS
Description: Inhibition of DYRK2 (unknown origin) assessed as residual enzyme activity at 10 uM.

Assay [14] has as its target Cyclin-dependent kinase 2 (Homo sapiens) (UniProt P24941). Description: Inhibition of CDK2 (unknown origin) assessed as residual enzyme activity at 10 uM.
In assay [15] the target is T3, Mitogen-activated protein kinase 15 (Homo sapiens) (UniProt Q8TD08).
T3 sequence (whole entry): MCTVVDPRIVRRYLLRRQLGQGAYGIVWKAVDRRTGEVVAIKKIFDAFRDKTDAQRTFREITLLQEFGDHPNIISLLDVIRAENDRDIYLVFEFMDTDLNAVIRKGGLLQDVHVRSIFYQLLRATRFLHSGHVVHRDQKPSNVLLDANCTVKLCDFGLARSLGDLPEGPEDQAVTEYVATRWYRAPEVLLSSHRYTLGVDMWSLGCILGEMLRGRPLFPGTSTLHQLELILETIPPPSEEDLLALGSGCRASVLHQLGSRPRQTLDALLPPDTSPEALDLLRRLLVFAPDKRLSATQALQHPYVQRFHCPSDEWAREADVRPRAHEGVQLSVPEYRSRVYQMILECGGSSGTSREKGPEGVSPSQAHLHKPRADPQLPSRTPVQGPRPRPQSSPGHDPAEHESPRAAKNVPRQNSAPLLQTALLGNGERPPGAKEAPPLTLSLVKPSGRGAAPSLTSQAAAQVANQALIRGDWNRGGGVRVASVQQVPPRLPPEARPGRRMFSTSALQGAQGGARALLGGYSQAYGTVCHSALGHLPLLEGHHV
Briefly: Inhibition of ERK8 (unknown origin) assessed as residual enzyme activity at 10 uM.

Assay [16] is described as follows: Selectivity ratio, ratio of IC50 for human CDK2/cyclin A to IC50 for Trypanosoma brucei GSK3.
Assay [17] addresses Insulin-like growth factor 1 receptor (Homo sapiens) (UniProt P08069). Briefly: Inhibition of IGF-1R (unknown origin) assessed as residual enzyme activity at 10 uM.
A short description of assay [18]: Inhibition of Trypanosoma brucei GSK3 using biotinylated GSP2 substrate by flashplate assay. A digest of the protocol:
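Radiometric Flashplate assay: 2.5 nM TbGSK3 short, 1 μM biotinylated GSP2, 1 μM ATP plus [γ-33P]-ATP. 10-point titration 30 μM to 0.3 nM final, 1% DMSO. IC50 averaged over two or more experiments; standard GW8510 used for reproducibility (MSR).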

Assay [19] concerns the target Glycogen synthase kinase-3 (Homo sapiens, UniProt P49840+P49841). Description: Inhibition of human GSK3 using biotinylated GSP2 substrate by flashplate assay. It is filed as protein assay.
In assay [20] the target is Glycogen synthase kinase-3 beta (Homo sapiens) (UniProt P49841). Description: Inhibition of GSK3b (unknown origin) assessed as residual enzyme activity at 10 uM.
Chain of Glycogen synthase kinase-3 beta (Homo sapiens) (P49841 whole entry, looked up): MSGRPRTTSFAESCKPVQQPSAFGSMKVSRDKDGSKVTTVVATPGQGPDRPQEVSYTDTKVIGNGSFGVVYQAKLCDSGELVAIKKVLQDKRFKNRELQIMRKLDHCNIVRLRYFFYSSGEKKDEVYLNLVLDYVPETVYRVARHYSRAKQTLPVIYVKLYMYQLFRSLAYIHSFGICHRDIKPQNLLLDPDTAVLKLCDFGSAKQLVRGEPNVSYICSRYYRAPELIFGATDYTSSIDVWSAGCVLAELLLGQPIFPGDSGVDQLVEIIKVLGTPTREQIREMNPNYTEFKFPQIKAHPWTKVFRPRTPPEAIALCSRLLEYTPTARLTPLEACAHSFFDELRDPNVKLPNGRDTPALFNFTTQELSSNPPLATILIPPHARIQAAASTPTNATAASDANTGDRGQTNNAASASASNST
In assay [21] the target is Homeodomain-interacting protein kinase 2 (Homo sapiens) (UniProt Q9H2X6). Briefly: Inhibition of HIPK2 (unknown origin) assessed as residual enzyme activity at 10 uM.
Chain of Homeodomain-interacting protein kinase 2 (Homo sapiens) (Q9H2X6 whole entry, looked up): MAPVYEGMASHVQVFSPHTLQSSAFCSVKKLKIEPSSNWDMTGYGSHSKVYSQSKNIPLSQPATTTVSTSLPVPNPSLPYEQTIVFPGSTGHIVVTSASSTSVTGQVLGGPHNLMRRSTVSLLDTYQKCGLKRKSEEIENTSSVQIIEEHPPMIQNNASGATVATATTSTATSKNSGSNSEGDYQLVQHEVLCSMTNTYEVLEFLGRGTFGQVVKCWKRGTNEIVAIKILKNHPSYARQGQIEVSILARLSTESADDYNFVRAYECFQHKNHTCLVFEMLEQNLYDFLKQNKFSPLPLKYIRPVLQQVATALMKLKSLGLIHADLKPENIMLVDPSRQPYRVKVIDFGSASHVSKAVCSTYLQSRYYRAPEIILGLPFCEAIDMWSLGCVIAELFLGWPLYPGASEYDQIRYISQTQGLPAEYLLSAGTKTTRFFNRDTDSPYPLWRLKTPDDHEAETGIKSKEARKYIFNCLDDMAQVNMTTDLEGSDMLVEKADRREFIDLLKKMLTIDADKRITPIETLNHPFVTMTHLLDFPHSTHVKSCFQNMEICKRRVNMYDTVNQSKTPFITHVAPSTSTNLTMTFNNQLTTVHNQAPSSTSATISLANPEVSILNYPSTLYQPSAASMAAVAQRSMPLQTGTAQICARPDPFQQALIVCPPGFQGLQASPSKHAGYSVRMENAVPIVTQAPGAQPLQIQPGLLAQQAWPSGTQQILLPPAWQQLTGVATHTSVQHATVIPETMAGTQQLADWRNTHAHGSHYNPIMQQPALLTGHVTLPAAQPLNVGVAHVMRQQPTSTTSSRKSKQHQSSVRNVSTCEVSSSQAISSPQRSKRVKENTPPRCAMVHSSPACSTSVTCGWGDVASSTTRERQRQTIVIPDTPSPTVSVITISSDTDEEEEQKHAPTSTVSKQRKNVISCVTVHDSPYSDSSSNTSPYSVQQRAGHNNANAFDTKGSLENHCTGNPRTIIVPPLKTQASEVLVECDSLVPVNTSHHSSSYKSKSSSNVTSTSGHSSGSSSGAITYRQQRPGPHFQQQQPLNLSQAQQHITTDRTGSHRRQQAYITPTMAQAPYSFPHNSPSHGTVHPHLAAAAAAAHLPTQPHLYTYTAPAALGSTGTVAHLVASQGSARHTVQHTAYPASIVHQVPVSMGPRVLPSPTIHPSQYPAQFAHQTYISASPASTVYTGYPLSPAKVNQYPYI
The target in assay [22] is Mitogen-activated protein kinase 8 (Homo sapiens) (UniProt P45983). Briefly: Inhibition of JNK1 (unknown origin) assessed as residual enzyme activity at 10 uM.
Chain of Mitogen-activated protein kinase 8 (Homo sapiens) (P45983 whole entry): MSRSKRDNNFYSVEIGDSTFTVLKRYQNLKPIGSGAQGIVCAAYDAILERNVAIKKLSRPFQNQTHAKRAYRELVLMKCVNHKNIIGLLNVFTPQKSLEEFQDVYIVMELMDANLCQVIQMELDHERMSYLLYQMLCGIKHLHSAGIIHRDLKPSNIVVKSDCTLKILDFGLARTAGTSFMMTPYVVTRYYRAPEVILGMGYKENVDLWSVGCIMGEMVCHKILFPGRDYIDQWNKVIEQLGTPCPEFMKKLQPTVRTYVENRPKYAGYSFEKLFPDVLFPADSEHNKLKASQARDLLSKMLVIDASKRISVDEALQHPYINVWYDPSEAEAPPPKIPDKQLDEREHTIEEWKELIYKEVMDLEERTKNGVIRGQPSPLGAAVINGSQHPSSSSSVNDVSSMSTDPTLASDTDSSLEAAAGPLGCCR
Assay [23] is described as follows: Selectivity ratio, ratio of IC50 for human GSK3 to IC50 Trypanosoma brucei GSK3.
Assay [24] deals with Misshapen-like kinase 1 (Homo sapiens) (UniProt Q8N4C8). Briefly: Inhibition of MINK1 (unknown origin) assessed as residual enzyme activity at 10 uM.

Here are results for four compounds from ChEMBL document CHEMBL3352013, “The design and synthesis of potent and selective inhibitors of Trypanosoma brucei glycogen synthase kinase 3 for the treatment of human african trypanosomiasis” (J Med Chem, 2014).

The term EC50 denotes the concentration at which the effect is half-maximal. The term IC50 denotes the midpoint of a concentration-inhibition curve. Lower therefore signals inhibition by little substance.

Chain of Dual specificity mitogen-activated protein kinase kinase 1 (Homo sapiens) (Q02750 whole entry): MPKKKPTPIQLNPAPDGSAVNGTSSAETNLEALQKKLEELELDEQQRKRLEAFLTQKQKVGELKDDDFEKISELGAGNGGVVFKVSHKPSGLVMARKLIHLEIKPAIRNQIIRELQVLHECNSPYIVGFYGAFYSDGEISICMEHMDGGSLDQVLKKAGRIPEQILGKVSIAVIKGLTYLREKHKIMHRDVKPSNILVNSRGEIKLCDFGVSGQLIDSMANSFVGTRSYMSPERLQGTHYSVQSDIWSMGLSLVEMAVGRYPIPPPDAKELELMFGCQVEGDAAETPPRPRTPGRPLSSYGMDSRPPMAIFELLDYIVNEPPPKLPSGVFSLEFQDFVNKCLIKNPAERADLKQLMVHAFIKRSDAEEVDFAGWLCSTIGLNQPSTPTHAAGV
Chain of Mitogen-activated protein kinase 9 (Homo sapiens) (P45984 whole entry, looked up): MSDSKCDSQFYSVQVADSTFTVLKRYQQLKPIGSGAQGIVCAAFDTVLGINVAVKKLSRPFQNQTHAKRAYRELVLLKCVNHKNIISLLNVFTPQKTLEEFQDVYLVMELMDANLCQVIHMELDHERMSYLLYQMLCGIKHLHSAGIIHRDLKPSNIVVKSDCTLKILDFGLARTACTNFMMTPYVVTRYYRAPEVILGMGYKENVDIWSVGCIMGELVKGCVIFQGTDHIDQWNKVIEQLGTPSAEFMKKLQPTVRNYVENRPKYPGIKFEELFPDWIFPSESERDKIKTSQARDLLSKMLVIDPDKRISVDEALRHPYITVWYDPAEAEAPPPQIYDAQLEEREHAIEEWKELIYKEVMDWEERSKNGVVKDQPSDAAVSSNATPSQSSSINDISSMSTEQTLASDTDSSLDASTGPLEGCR
Chain of MAP kinase-activated protein kinase 2 (Homo sapiens) (P49137 whole entry, looked up): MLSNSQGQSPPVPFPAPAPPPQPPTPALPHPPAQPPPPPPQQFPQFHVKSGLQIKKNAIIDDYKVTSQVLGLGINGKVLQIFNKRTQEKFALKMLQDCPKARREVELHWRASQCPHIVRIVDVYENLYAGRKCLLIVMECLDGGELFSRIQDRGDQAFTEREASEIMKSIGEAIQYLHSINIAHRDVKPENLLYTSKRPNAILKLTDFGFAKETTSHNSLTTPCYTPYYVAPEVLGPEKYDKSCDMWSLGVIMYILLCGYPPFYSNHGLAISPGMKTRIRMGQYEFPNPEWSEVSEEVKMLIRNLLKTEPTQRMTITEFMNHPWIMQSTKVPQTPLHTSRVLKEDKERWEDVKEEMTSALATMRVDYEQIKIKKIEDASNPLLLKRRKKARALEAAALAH

Consider `CO[C@H]1CC[C@H](NC(=O)c2n[nH]cc2NC(=O)c2ccc(-c3ccccc3)o2)CC1`, for which the Activity is 90% in [1]; 15% in [2]; 2% in [3]; 17% in assay [5]; 2% in [7]; 1% in assay [8]. Further, the Activity in [9] is 1%; in assay [10], 13%; in [11], 13%; in assay [13], 1%; in assay [14] it was 1%; in assay [15] it was 7%. For the same compound, the Activity in assay [17] turned out to be 15%; in assay [20] it was 0%; in assay [21], 4%; in [22], 8%. The figures for the 50% effective concentration (EC50) in assay [4] and in assay [12] were 300 nM and 100 nM, respectively. Besides, the IC50 in assay [6] was 10 nM; in [18] it was 7 nM; in assay [19], below 5 nM. Also, in [16], the Ratio IC50 turned out to be 1.4.

`CO[C@H]1CC[C@H](NC(=O)c2n[nH]cc2NC(=O)c2ccccc2)CC1`: the Activity amounted to 92% in assay [1]; 51% in assay [2]; 24% in [3]; 54% in [5]; 18% in [7]; 6% in assay [8]. Also, the Activity is 19% in assay [9]; 32% in assay [10]; 46% in assay [11]; 3% in assay [13]; 1% in [14]; 14% in assay [15]. For the same compound, the Activity in assay [17] is 96%; in assay [20], 33%; in assay [21], 14%; in assay [22], 31%. In addition, the EC50 came out at 1300 nM in [4] and 800 nM in assay [12]. Further, the IC50 in [6] is 38 nM; in [18], 24 nM; in assay [19] it was below 5 nM.

Take `COc1cccc(OC)c1C(=O)Nc1c[nH]nc1C(=O)N[C@H]1CC[C@H](OC)CC1`: the Activity in assay [1] was found to be 33%; in assay [2], 82%; in assay [3] it was 100%; in assay [5], 83%; in assay [7] it was 51%; in assay [8], 84%. The Activity in assay [9] stood at 94%; in [10], 100%; in assay [11] it was 100%; in assay [13], 63%; in assay [14], 9%; in assay [15], 27%. The Activity in assay [17] stood at 100%; in [20], 0%; in assay [21], 100%; in assay [22] it was 77%. Further, the Ratio IC50 in [23] is below 2.5; in assay [16], 95. Besides, the results for the EC50 in [4] and in [12] were 500 nM and 31000 nM, respectively. Besides, the IC50 in assay [6] was 190 nM; in [18], 2 nM; in assay [19], below 5 nM.

Turning to `COc1cccc(OC)c1C(=O)Nc1c[nH]nc1C(=O)NCc1ccccc1`, the Activity was determined as 13% in assay [1]; 63% in assay [2]; 80% in [3]; 76% in [5]; 92% in assay [7]; 79% in assay [8]. Further, the Activity in [9] came to 96%; in [10] it was 96%; in assay [11], 92%; in [13], 28%; in [14], 38%; in assay [15], 47%. Further, the Activity in assay [24] amounted to 18%; in assay [17], 79%; in [20], 10%; in [21], 93%; in assay [22], 71%. Besides, the Ratio IC50 in assay [23] is 330; in assay [16], above 10000. Further, the EC50 came out at 5900 nM in assay [4] and 50000 nM in assay [12]. For the same compound, the values for the IC50 in assay [6], in [18] and in assay [19] were above 10000 nM, 1 nM and 330 nM, respectively.
